The inhibition is the relative decrease from the control value, in per cent.

The results in this text go back to ChEMBL document CHEMBL1250448, “Inhibitor hijacking of Akt activation” (Nat Chem Biol, 2009).

The source made the active and inactive calls. No cut-off for these calls is given here.

Experiment [1] deals with Tyrosine-protein kinase ABL1 (Homo sapiens), P00519 [T315I]. The experiment is described as follows: Inhibition of ABL1 T315I mutant at 1 uM in presence of 10 uM ATP by Select Screen kinase assay relative to untreated control. In outline:
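Single-point screen at 1 μM against a panel of 220 purified kinases, run by Invitrogen staff as a SelectScreen profiling service. Read-out is percent inhibition of kinase activity.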

Experiment [2] concerns the target Ribosomal protein S6 kinase alpha-6 (Homo sapiens) (UniProt Q9UK32). The experiment in a line: Inhibition of RPS6KA6 at 1 uM in presence of 10 uM ATP by Select Screen kinase assay relative to untreated control. An outline of the steps: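 Commercial SelectScreen profiling panel of 220 purified kinases. Each kinase was tested at a single inhibitor concentration of 1 μM, and activity was expressed as percent inhibition.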

In experiment [3] the target is Tyrosine-protein kinase JAK2 (Homo sapiens) (UniProt O60674). The experiment in a line: Inhibition of JAK2 at 1 uM in presence of 10 uM ATP by Select Screen kinase assay relative to untreated control. In outline: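 Single-concentration profiling at 1 μM against a panel of 220 purified kinases, run as an outsourced SelectScreen kinase profiling service. Activity is expressed as percent inhibition.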

The target of experiment [4] is Serine/threonine-protein kinase PAK 4 (Homo sapiens) (UniProt O96013). The experiment is described as follows: Inhibition of PAK4 at 1 uM in presence of 10 uM ATP by Select Screen kinase assay relative to untreated control.
Experiment [5] has as its system PC-3. The experiment in a line: Induction of myristoylated AKT2 M225G mutant Thr308 hyperphosphorylation expressed in PC3 cells at 2.5 uM after 30 mins by immunoblotting. The experiment is classed as cell-based. A general note: In western blotting, separated proteins are transferred to a membrane and probed.
Experiment [6] deals with MCF7. The experiment is described as follows: Induction of myristoylated AKT2 M225G and kinase dead D289A mutant Ser473 hyperphosphorylation expressed in MCF7 cells at 2.5 uM after 30 mins by immunoblotting. The experiment is classed as cell-based.
Experiment [7] relates to RAC-alpha serine/threonine-protein kinase (Homo sapiens), P31749 [M227G,D292A]. The experiment is described as follows: Induction of myristoylated AKT1 M227G and kinase dead D292A mutant Ser473 hyperphosphorylation expressed in MiaPaCa2 cells at 2.5 uM after 30 mins by immunoblotting. The format is cell-based.
The subject of experiment [8] is PC-3. The experiment is described as follows: Induction of myristoylated AKT2 M225G and kinase dead D289A mutant Ser473 hyperphosphorylation expressed in PC3 cells at 2.5 uM after 30 mins by immunoblotting. The experiment is classed as cell-based.
Experiment [9] concerns RAC-alpha serine/threonine-protein kinase (Homo sapiens), P31749 [M227G]. The experiment in a line: Induction of myristoylated AKT1 M227G Ser473 hyperphosphorylation expressed in MCF7 cells at 2.5 uM after 30 mins by immunoblotting. The format is cell-based.
Experiment [10] has as its system MCF7. The experiment in a line: Induction of myristoylated AKT2 M225G mutant Ser473 hyperphosphorylation expressed in MCF7 cells at 2.5 uM after 30 mins by immunoblotting. The format is cell-based.
The subject of experiment [11] is PC-3. The experiment is described as follows: Induction of myristoylated AKT2 M225G mutant Ser473 hyperphosphorylation expressed in PC3 cells at 2.5 uM after 30 mins by immunoblotting. The experiment is classed as cell-based.
Experiment [12] concerns RAC-alpha serine/threonine-protein kinase (Homo sapiens), P31749 [M227G]. The experiment is described as follows: Induction of myristoylated AKT1 M227G Thr308 hyperphosphorylation expressed in HEK293 cells coexpressing flag-tagged wild type AKT1 after 30 mins by immunoblotting. The experiment is classed as cell-based.
Experiment [13] deals with HEK-293T. The experiment is described as follows: Induction myristoylated AKT2 M225G mutant Thr308 hyperphosphorylation expressed in HEK293T cells at 2.5 uM after 30 mins by immunoblotting. The experiment is classed as cell-based.
Experiment [14] concerns HEK-293T. The experiment in a line: Induction of myristoylated AKT3 M229G mutant Ser473 hyperphosphorylation expressed in HEK293T cells at 2.5 uM after 30 mins by immunoblotting. The experiment is classed as cell-based.
For experiment [15], the system named is RAC-alpha serine/threonine-protein kinase (Homo sapiens), P31749 [M227G]. The experiment is described as follows: Inhibition of myristoylated AKT1 M227G mutant expressed in HEK293T cells assessed as reduction of GSK3-beta Ser9 phosphorylation after 30 mins by immunoblotting. The format is cell-based. The conditions noted are these: HEK-293T.
Experiment [16] shares this test system. The experiment in a line: Induction of myristoylated AKT1 M227G mutant Thr308 hyperphosphorylation expressed in HEK293T cells at 2.5 uM after 30 mins pretreated with pan-PI3K inhibitor PIK90 for 10 mins before compound addition by immunoblotting. The format is cell-based. The conditions noted are these: HEK-293T.
For experiment [17], the system named is RAC-alpha serine/threonine-protein kinase (Homo sapiens), P31749 [M227G,R25C]. The experiment is described as follows: Induction of myristoylated AKT1 M227G and R25C mutant Ser473 hyperphosphorylation expressed in HEK293T cells at 2.5 uM after 30 mins by immunoblotting. The format is cell-based. The conditions noted are these: HEK-293T.
Experiment [18] has as its system RAC-alpha serine/threonine-protein kinase (Homo sapiens), P31749 [M227G]. The experiment is described as follows: Induction of membrane localized myristoylated AKT1 M227G mutant Ser473 hyperphosphorylation expressed in HEK293T cells at 2.5 uM after 30 mins by immunoblotting. The experiment is classed as cell-based. The conditions noted are these: HEK-293T.
For experiment [19] the test system is unchanged. The experiment in a line: Induction of myristoylated AKT1 M227G mutant Ser473 hyperphosphorylation expressed in HEK293T cells at 2.5 uM after 30 mins pretreated with PDK1 inhibitor BX-795 for 10 mins before compound addition by immunoblotting. The experiment is classed as cell-based. The conditions noted are these: HEK-293T.
Experiment [20] concerns HEK-293T. The experiment is described as follows: Induction myristoylated AKT2 M225G mutant Ser473 hyperphosphorylation expressed in HEK293T cells at 2.5 uM after 30 mins pretreated with PDK1 inhibitor BX-795 for 10 mins before compound addition by immunoblotting. The format is cell-based.
Experiment [21] deals with HEK-293T. The experiment in a line: Induction myristoylated AKT2 M225G mutant Thr308 hyperphosphorylation expressed in HEK293T cells at 2.5 uM after 30 mins pretreated with mTOR kinase inhibitor PP242 for 10 mins before compound addition by immunoblotting. The experiment is classed as cell-based.
Experiment [22] has as its system RAC-alpha serine/threonine-protein kinase (Homo sapiens), P31749 [M227G]. The experiment in a line: Induction of myristoylated AKT1 M227G mutant Ser473 hyperphosphorylation expressed in HEK293T cells at 2.5 uM after 30 mins pretreated with mTOR kinase inhibitor PP242 for 10 mins before compound addition by immunoblotting. The conditions noted are these: HEK-293T. The experiment is classed as cell-based.

Experiment [23] relates to HEK-293T. The experiment is described as follows: Induction of myristoylated AKT2 M225G and kinase dead D289A mutant Thr308 hyperphosphorylation expressed in HEK293T cells at 2.5 uM after 30 mins by immunoblotting. The experiment is classed as cell-based.
For experiment [24], the system named is RAC-alpha serine/threonine-protein kinase (Homo sapiens), P31749 [M227G,D292A]. The experiment is described as follows: Induction of myristoylated AKT1 M227G and kinase dead D292A mutant Thr308 hyperphosphorylation expressed in MCF7 cells at 2.5 uM after 30 mins by immunoblotting. The experiment is classed as cell-based.
Experiment [25] shares this test system. The experiment is described as follows: Induction of myristoylated AKT1 M227G and kinase dead D292A mutant Thr308 hyperphosphorylation expressed in MiaPaCa2 cells at 2.5 uM after 30 mins by immunoblotting. The experiment is classed as cell-based.
For experiment [26] the test system is unchanged. The experiment is described as follows: Induction of myristoylated AKT1 M227G and kinase dead D292A mutant Thr308 hyperphosphorylation expressed in PC3 cells at 2.5 uM after 30 mins by immunoblotting. The conditions noted are these: PC-3. The format is cell-based.
A further experiment has as its system MiaPaCa2. The experiment is described as follows: Induction of myristoylated AKT2 M225G mutant Thr308 hyperphosphorylation expressed in MiaPaCa2 cells at 2.5 uM after 30 mins by immunoblotting. The experiment is classed as cell-based.
Experiment [27] has as its target RAC-alpha serine/threonine-protein kinase (Homo sapiens, UniProt P31749). The experiment in a line: Induction of flag-tagged wild type AKT1 Ser473 hyperphosphorylation expressed in HEK293 cells coexpressing HA-tagged AKT1 M227G after 30 mins by immunoblotting.
The subject of experiment [28] is RAC-alpha serine/threonine-protein kinase (Homo sapiens), P31749 [M227G]. The experiment is described as follows: Increase in catalytic activity of compound exposed AKT1 M227G mutant expressed in HEK293 cells measured post compound dissociation by in vitro immunoprecipitation kinase assay relative to untreated AKT1 M227G mutant. The conditions noted are these: HEK-293.

Chain of RAC-alpha serine/threonine-protein kinase (Homo sapiens), P31749 [M227G] (P31749 whole entry M227G): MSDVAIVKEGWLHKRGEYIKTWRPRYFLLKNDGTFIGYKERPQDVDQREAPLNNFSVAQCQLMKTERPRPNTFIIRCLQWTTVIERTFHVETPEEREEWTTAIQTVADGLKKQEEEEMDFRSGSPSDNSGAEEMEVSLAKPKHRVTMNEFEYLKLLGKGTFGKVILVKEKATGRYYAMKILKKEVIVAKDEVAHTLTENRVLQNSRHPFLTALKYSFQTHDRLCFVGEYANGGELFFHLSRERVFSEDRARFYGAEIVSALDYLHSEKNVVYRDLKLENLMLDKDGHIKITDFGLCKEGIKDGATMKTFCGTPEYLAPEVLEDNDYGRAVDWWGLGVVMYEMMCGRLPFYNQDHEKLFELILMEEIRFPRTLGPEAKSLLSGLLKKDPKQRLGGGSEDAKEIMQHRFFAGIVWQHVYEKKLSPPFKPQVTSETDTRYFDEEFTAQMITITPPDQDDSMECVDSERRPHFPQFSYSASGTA
Chain of RAC-alpha serine/threonine-protein kinase (Homo sapiens), P31749 [M227G,D292A] (P31749 whole entry M227G/D292A): as the sequence (P31749 whole entry M227G) above, with D292A counted along it
Chain of Serine/threonine-protein kinase PAK 4 (Homo sapiens) (O96013 whole entry, looked up): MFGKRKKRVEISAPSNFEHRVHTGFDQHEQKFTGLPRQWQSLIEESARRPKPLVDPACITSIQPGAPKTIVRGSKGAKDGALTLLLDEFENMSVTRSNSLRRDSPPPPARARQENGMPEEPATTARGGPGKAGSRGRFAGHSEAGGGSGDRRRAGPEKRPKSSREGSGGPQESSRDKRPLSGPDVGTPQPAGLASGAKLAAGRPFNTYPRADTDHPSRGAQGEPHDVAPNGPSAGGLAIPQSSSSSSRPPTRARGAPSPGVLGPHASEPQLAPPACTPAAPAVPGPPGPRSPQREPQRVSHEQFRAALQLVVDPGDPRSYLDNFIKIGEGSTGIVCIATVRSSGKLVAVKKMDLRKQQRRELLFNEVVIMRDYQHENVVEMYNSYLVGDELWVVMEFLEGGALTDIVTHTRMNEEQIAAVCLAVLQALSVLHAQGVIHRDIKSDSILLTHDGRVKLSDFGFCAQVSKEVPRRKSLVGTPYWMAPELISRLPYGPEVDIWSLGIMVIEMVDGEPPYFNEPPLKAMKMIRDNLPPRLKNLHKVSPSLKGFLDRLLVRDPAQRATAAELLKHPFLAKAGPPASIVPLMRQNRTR
Chain of Ribosomal protein S6 kinase alpha-6 (Homo sapiens) (Q9UK32 whole entry): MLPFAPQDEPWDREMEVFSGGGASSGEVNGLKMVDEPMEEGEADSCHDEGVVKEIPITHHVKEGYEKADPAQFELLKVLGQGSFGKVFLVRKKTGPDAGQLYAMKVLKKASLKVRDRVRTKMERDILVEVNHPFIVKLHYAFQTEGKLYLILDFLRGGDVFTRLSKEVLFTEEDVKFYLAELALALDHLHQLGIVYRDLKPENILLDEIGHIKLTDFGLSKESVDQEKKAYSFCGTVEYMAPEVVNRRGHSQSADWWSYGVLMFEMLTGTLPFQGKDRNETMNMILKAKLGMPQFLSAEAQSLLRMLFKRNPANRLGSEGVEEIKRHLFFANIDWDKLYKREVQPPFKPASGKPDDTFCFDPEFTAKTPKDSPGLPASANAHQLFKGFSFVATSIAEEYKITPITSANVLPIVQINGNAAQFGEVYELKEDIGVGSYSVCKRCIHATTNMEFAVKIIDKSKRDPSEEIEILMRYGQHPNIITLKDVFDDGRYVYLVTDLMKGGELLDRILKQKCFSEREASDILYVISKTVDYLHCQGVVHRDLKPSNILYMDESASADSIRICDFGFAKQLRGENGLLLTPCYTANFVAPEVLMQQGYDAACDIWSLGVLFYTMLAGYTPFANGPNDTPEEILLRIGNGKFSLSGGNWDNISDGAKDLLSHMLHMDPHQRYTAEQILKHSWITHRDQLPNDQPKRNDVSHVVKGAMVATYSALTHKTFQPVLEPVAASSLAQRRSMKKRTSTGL
Chain of Tyrosine-protein kinase JAK2 (Homo sapiens) (O60674 whole entry): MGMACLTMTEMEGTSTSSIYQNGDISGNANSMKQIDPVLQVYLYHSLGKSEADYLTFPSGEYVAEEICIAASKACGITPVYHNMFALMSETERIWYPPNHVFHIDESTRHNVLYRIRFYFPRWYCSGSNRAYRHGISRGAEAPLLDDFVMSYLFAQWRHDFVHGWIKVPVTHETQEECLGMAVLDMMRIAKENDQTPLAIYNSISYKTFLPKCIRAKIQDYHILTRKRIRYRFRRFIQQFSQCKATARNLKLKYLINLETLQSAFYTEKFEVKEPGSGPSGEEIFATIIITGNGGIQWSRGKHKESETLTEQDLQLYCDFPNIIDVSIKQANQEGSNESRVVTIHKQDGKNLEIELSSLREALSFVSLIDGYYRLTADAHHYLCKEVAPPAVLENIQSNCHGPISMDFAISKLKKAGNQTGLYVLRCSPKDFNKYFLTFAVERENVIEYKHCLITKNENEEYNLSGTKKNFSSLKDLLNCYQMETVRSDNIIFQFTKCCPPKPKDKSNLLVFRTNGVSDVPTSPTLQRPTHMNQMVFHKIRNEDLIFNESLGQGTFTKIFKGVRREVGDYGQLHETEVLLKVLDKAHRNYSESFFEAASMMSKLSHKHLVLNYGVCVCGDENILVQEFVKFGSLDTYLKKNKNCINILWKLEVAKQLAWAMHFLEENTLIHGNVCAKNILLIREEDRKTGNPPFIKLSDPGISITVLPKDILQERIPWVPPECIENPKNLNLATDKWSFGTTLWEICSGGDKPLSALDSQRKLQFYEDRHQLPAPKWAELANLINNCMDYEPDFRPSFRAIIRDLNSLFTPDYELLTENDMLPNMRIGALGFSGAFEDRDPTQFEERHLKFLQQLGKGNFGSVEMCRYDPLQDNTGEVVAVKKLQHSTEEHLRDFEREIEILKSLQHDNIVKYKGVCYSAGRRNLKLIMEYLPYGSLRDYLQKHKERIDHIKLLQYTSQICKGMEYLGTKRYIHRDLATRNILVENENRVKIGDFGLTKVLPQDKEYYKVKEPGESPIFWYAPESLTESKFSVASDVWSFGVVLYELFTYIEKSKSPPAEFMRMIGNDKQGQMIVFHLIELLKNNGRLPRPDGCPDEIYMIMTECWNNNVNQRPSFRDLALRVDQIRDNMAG
Chain of RAC-alpha serine/threonine-protein kinase (P31749 whole entry): as the sequence (P31749 whole entry M227G) above, with G227M counted along it
Chain of RAC-alpha serine/threonine-protein kinase (Homo sapiens), P31749 [M227G,R25C] (P31749 whole entry R25C/M227G): as the sequence (P31749 whole entry M227G) above, with R25C counted along it

As for `COc1ccccc1N1CCN(c2ncnc3[nH]nc(Br)c23)CC1`, the inhibition in experiment [1] was 8%; in [2], 28%; in experiment [3], -9%; in experiment [4], 9%.
Turning to `CCCc1cc(-c2cncc(OC[C@@H](N)Cc3c[nH]c4ccccc34)c2)cc2c(C)n[nH]c12`, the result (in the experiment on PC-3 [5]; in the experiment with MCF7 [6]; in experiment [7]; in the experiment on PC-3 [8]; in [9]; in the experiment with MCF7 [10]) was Active. For the same molecule, the outcome (in the experiment on PC-3 [11]; in experiment [12]; with HEK-293T [13]; in the experiment on HEK-293T [14]; in experiment [18]; with HEK-293T [21]) was Active. Further, the outcome (with HEK-293T [23]; in experiment [24]; in experiment [25]; in experiment [26]; in the experiment with MiaPaCa2) was Active. Further, the inhibition result in experiment [15] is “Active”. The result (in experiment [16]; in experiment [17]; in experiment [19]; in the experiment on HEK-293T [20]; in experiment [22]; in [27]) was inactive. Besides, the fold change (FC) in [28] came to 10.
For `O=C(NCCCNc1nc(Nc2cccc(NC(=O)N3CCCC3)c2)ncc1I)c1cccs1`, the inhibition in experiment [1] stood at 40%; in [2], 58%; in [3], 74%; in [4], 42%.
